# Bioassay records from PubChem BioAssay.
# This is a sample that favours compounds with a hit; in the whole collection about 3.3% have one here.
# Myeloid diff 2 – induction of myeloid progenitor differentiation, primary screen, cell-based, flow cytometry, MLPCN library; calls only at 10 µM; AID 624256, 2012; ER-HoxA9 myeloid progenitors, lysozyme-GFP differentiation; 1% of 360,000 active;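 active = normalized GFP-positive differentiation at or above the plate's own cutoff, the solvent-only control mean plus 3 SD; inconclusive = no clear call, values can overlap the other calls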;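 note: cells exposed to compound for four days before flow analysis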
# ABCB6 inh 2 – ABCB6 transporter inhibitors, primary screen, K562-ABCB6 cells, flow cytometry, MLPCN library. ATP-binding cassette sub-family B member 6 (Homo sapiens), Q9NP58. K562-ABCB6 porphyrin accumulation, 1 h; active compounds read low. fluorescence ratio to DMSO, % at 10 µM. 0.19% of 360,000 active. AID 602162, 2011;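 active = fluorescence ratio to DMSO below 75%, the collection mean minus 3 SD; inconclusive = too few cells collected in the well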;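 note: signal is porphyrin accumulated inside mitochondria; 100% equals median channel fluorescence of DMSO control wells; lower ratio means ABCB6 inhibition with less porphyrin fluorescence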
# ATG4B inhibitor – ATG4B protease inhibitors, primary screen, biochemical, fluorescence, uHTS; Cysteine protease ATG4B (Homo sapiens), Q9Y4P1; ATG4B cleavage of LC3-PLA2, NBD-HPC fluorescence, 1 h; inhibition, % at 8.33 µM; 0.51% of 340,000 active; AID 504462, 2011; in the data active = inhibition above about 40%
# Target sequence (Q9Y4P1 whole entry, looked up): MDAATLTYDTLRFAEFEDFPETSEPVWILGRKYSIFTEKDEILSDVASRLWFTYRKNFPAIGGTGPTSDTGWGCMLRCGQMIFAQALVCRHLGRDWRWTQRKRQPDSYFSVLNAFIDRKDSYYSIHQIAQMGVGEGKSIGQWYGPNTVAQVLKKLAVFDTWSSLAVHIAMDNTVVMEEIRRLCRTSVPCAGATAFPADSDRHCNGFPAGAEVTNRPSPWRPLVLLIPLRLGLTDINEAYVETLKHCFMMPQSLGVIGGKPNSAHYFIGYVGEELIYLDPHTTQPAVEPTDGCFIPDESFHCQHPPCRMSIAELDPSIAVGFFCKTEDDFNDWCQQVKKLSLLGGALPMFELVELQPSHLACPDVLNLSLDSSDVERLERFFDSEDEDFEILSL
# Granule exo inh – LAMP-1 surface exposure blockers, TALL-104 cells – cell-based, flow cytometry, MLPCN library, primary screen; 0.66% of 360,000 active; TALL-104 LAMP-1 surface exposure; cells stimulated with thapsigargin and PMA; inhibition, % at 10 µM;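 active = inhibition above about 55%, limit read from the data; inconclusive = no clear call, values can overlap the other calls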
# CendR NRP1 mod – modulators of CendR peptide binding to NRP-1, primary screen, biochemical, fluorescence polarization, uHTS; inhibition, % at 25 µM; FAM-RPARPAR peptide binding to NRP-1; 0.85% of 360,000 active;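 active = inhibition or corrected inhibition above about 18%, plus a signal ratio from 0.5 to 1.5, limit read from the data, passing the limit was not always enough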
# Arr AP2 block – inhibitors of beta-arrestin/AP2 binding, primary screen, biochemical, GPCR trafficking, flow cytometry; 0.31% of 340,000 active; FITC-arrestin peptide / GST-AP2 beads; AP2 beta2 appendage carries R879A mutation; inhibition, % at 10 µM; AID 504490, 2011; beta-arrestin 1 C-terminal peptide binding to AP2 beta2-adaptin appendage (human);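 active = inhibition above a set limit, near 3 SD of compounds lacking own fluorescence, cut at about 54% in these data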;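 note: plate controls were DMSO wells for no effect and 5 µM unlabelled arrestin peptide for full effect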
#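 System: GST-tagged AP2 beta2-adaptin appendage (R879A) on 4 µm glutathione beads / Reagent: FITC-arrestin peptide, 50 nM / Detection: HyperCyt-sampled flow cytometry, FL1 channel, ex 488/em 535 nm / Timing: 12 min plus 1 h, RT / Buffer or medium: PBS plus Tween 20 (0.05%) and BSA (0.1%)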
# * hit, by the source's call; i = inactive; ? = inconclusive; · = not tested or not shown; + = active, no number.
SMILES,Myeloid diff 2,ABCB6 inh 2,ATG4B inhibitor,Granule exo inh,CendR NRP1 mod,Arr AP2 block
O=C(O)CSc1nnc(Cn2c(=O)sc3ccccc32)n1-c1cccc(Cl)c1,i,104,-6,-2,9,-6
Cc1ccc(-c2nnc3sc(C4COc5ccccc5O4)nn23)cc1 (stereo unspecified),i,101,2,4,3,6
N/C(=N\N=C/c1ccc(Br)cc1)N/N=C\c1ccc(Br)cc1,i,94,-1,63*,3,2
CCCCN(C)Cc1c(C)[nH]c2ccc(C)cc2c1=O,i,102,-2,18,-6,9
CC(C)n1cnc2c(NCc3ccc(S(N)(=O)=O)cc3)nc(NCc3ccc(S(N)(=O)=O)cc3)nc21,i,93,-9,-6,32*,-4
CC(=O)Nc1sc(/C(C#N)=C/c2ccc(Cl)c(Cl)c2)nc1-c1ccc(C)cc1,+,i,1,2,138,10
CCOC(=O)c1c(SCCN2CCCCC2)n(-c2ccccc2)c(=S)n(-c2ccccc2)c1=O,i,96,-6,69*,-12,21
CC1CCCC12NC(=O)NC2=O (stereo unspecified),i,95,1,-2,4,1
Cc1cccc(C)c1C(O)c1ncc(-c2ccccc2Cl)[nH]1 (stereo unspecified),i,98,·,-4,-12,·
COc1ccc(CCNC(=O)c2c(O)c3c([nH]c2=O)CCCC3)cc1OC,i,91,-15,1,2,5
CCOc1ccc(N(Cc2ccc(C(=O)O)cc2)S(=O)(=O)c2ccc(C)cc2)cc1,i,100,-4,12,-5,4
O=C(O)CCN1C(=O)/C(=C2\C(=O)N(Cc3ccccc3Cl)c3ccccc32)SC1=S,+,95,·,-5,-12,10
Fc1ccc(-n2c(-c3ccco3)nc3nc4ccccc4nc32)cc1,+,111,-2,0,-50,1
CCC(=O)Nc1cc2c3c(c1)CCC(=O)N3CCC2,i,101,-7,-2,26*,-3
CC(=O)Nc1ccc(NC(=O)c2cc(S(=O)(=O)N3CCCCC3)ccc2N2CCOCC2)cc1,i,93,-2,9,14,-9
Cc1ccccc1C(=O)Nc1ccc(N2CCN(C)CC2)nc1,+,102,-6,-1,-5,-5
CCOc1cc(NC(=S)NC)c(OCC)cc1NC(=O)c1ccc(OC)cc1,i,100,-8,-4,21*,1
N#C/C(=C\c1ccc(N2CCCCC2)o1)C(=O)Nc1cccc(Br)c1,+,617,-3,49,136,10
CS(=O)(=O)N1N=C(c2ccc(Br)cc2)CC1c1cccs1 (stereo unspecified),i,119,5,-7,2,7
Cc1ccc(NC(=O)COc2cccc(Oc3ccccc3)c2)cc1S(=O)(=O)N1CCOCC1,i,96,-11,5,14,0
O=C(N/N=C\c1c(O)ccc2ccccc12)c1ccc(S(=O)(=O)N2CCCCC2)cc1,+,181,4,0,-15,-5
COc1ccc(NC(=S)N2CCN(C(=O)C3CCCO3)CC2)c(OC)c1 (stereo unspecified),i,103,1,0,-2,·
COc1ccc(OCC(=O)OCC(=O)c2ccc(OC)c(F)c2)cc1,i,96,-9,-2,7,4
CC(C)[C@H](NC(=O)c1ccc(Cl)cc1Cl)C(=O)NNC(=O)c1ccco1,i,105,6,1,5,-1
